Assay results published in ChEMBL document CHEMBL4020816.

Assays:
[1] = molecular target: T1, Cannabinoid receptor 1 (Homo sapiens, UniProt P21554); assay: Displacement of [3H]CP55940 from recombinant human CB1 receptor expressed in beta-galactosidase expressing CHOK1 cell membranes after 60 mins by scintillation spectrometry
[2] = molecular target: T1, Cannabinoid receptor 1; assay: Displacement of [3H]CP55940 from recombinant human CB1 receptor expressed in beta-galactosidase expressing CHOK1 cell membranes assessed as kinetic rate index by measuring ratio of radioligand binding at 30 mins to 240 mins by scintillation spectrometry
[3] = molecular target: T1, Cannabinoid receptor 1; assay: Antagonist activity at recombinant human CB1 receptor expressed in HEK293 cell membranes assessed as inhibition of CP55940-induced [35S]GTPgammaS binding preincubated for 1 hr followed by CP55940 addition and subsequent incubation with [35S]GTPgammaS measured after 30 mins by scintillation spectrometry; format: functional
How it was run: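 Antagonism was measured by [35S]GTPγS binding at 30 °C on membranes of HEK-293 cells stably expressing recombinant human CB1.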

T1 sequence (P21554 whole entry): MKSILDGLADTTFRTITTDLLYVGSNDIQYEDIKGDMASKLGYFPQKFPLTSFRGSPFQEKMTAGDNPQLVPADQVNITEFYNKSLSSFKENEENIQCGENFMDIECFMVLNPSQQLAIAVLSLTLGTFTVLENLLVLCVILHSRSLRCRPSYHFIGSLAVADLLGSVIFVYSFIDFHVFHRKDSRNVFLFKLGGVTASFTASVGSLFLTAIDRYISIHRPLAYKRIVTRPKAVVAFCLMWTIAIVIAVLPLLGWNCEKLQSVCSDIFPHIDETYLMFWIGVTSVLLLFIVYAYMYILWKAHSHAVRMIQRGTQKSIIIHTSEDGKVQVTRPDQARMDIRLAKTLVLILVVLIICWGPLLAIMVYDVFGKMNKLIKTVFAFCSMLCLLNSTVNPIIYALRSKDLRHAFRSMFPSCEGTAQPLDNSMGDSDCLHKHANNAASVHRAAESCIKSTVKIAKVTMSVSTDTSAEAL

Cc1c(C(=O)Nc2ccc(OC(F)(F)F)cc2)nc(-c2ccc(Cl)cc2Cl)n1-c1ccc(OS(=O)(=O)CCC(F)(F)F)cc1
Ki ([1]; read-out: Ki): 220 pM | Ki ([1]; read-out: pKi (converted)): 501 pM | Ratio [2]: 1.29 | IC50 ([3]; read-out: IC50): 660 pM

Cc1c(C(=O)NN2CCCCC2)nc(-c2ccc(Cl)cc2Cl)n1-c1ccc(OS(=O)(=O)CCC(C)(C)C)cc1
Ki ([1]; read-out: Ki): 600 pM | Ratio [2]: 0.73 | IC50 ([3]; read-out: IC50): 2400 pM

Cc1c(C(=O)NN2CCCCC2)nc(-c2ccc(Cl)cc2Cl)n1-c1ccc(OS(=O)(=O)CCC(C)C)cc1
Ki ([1]; read-out: Ki): 200 pM | Ratio [2]: 1.02 | IC50 ([3]; read-out: IC50): 1300 pM

Cc1c(C(=O)N[C@@H]2CCCC[C@@H]2O)nc(-c2ccc(Cl)cc2Cl)n1-c1ccc(OS(=O)(=O)CCC(F)(F)F)cc1
Ki ([1]; read-out: Ki): 27 pM | Ki ([1]; read-out: pKi (converted)): 10 pM | Ratio [2]: 1.06 | IC50 ([3]; read-out: IC50): 1800 pM

Cc1c(C(=O)NN2CCCCC2)nc(-c2ccc(Cl)cc2Cl)n1-c1ccc(OCCC(F)(F)F)cc1
Ki ([1]; read-out: Ki): 1260 pM | Ratio [2]: 0.9 | IC50 ([3]; read-out: IC50): 5600 pM

Cc1c(C(=O)NN2CCCCC2)nc(-c2ccc(Cl)cc2Cl)n1-c1ccc(OCCCC(F)(F)F)cc1
Ki ([1]; read-out: Ki): 320 pM | Ratio [2]: 0.8 | IC50 ([3]; read-out: IC50): 1200 pM

Cc1c(C(=O)NN2CCCC(O)C2)nc(-c2ccc(Cl)cc2Cl)n1-c1ccc(OS(=O)(=O)CCC(F)(F)F)cc1 (racemic)
Ki ([1]; read-out: Ki): 270 pM | Ratio [2]: 0.71 | IC50 ([3]; read-out: IC50): 2700 pM

Cc1c(C(=O)NC2CCC(O)CC2)nc(-c2ccc(Cl)cc2Cl)n1-c1ccc(OS(=O)(=O)CCC(F)(F)F)cc1 (mixture of isomers)
Ki ([1]; read-out: Ki): 370 pM | Ratio [2]: 0.88 | IC50 ([3]; read-out: IC50): 3800 pM

CCCCS(=O)(=O)Oc1ccc(-n2c(-c3ccc(Cl)cc3Cl)nc(C(=O)NN3CCCCC3)c2C)cc1
Ki ([1]; read-out: Ki): 180 pM | Ratio [2]: 0.77 | IC50 ([3]; read-out: IC50): 1300 pM

Cc1ccc(NC(=O)c2nc(-c3ccc(Cl)cc3Cl)n(-c3ccc(OS(=O)(=O)CCC(F)(F)F)cc3)c2C)nc1
Ki ([1]; read-out: Ki): 140 pM | Ratio [2]: 0.92 | IC50 ([3]; read-out: IC50): 1700 pM

Cc1c(C(=O)NN2CCCCC2)nc(-c2ccc(Cl)cc2Cl)n1-c1ccc(OS(=O)(=O)CCCC(F)(F)F)cc1
Ki ([1]; read-out: Ki): 62 pM | Ratio [2]: 0.93 | IC50 ([3]; read-out: IC50): 1200 pM

Cc1c(C(=O)NN2CCCCC2)nc(-c2ccc(Cl)cc2Cl)n1-c1ccc(OCCCF)cc1
Ki ([1]; read-out: Ki): 340 pM | Ki ([1]; read-out: pKi (converted)): 100 pM | Ratio [2]: 1.09 | IC50 ([3]; read-out: IC50): 6000 pM

Cc1c(C(=O)N[C@@H]2CCCC[C@@H]2N(C)C)nc(-c2ccc(Cl)cc2Cl)n1-c1ccc(OS(=O)(=O)CCC(F)(F)F)cc1 (racemic)
Ratio [2]: 0.74

Cc1c(C(=O)Nc2ccc(C(F)(F)F)cn2)nc(-c2ccc(Cl)cc2Cl)n1-c1ccc(OS(=O)(=O)CCC(F)(F)F)cc1
Ki ([1]; read-out: Ki): 190 pM | Ratio [2]: 1.39 | IC50 ([3]; read-out: IC50): 610 pM

Cc1c(C(=O)NN2CCCCC2)nc(-c2ccc(Cl)cc2Cl)n1-c1ccc(OS(=O)(=O)CCCF)cc1
Ki ([1]; read-out: Ki): 320 pM | Ratio [2]: 0.88 | IC50 ([3]; read-out: IC50): 3100 pM

Cc1c(C(=O)N[C@@H]2CCCC[C@H]2O)nc(-c2ccc(Cl)cc2Cl)n1-c1ccc(OS(=O)(=O)CCC(F)(F)F)cc1
Ki ([1]; read-out: Ki): 300 pM | Ratio [2]: 0.74 | IC50 ([3]; read-out: IC50): 1700 pM

Cc1c(C(=O)N[C@H]2CCCC[C@H]2N)nc(-c2ccc(Cl)cc2Cl)n1-c1ccc(OS(=O)(=O)CCC(F)(F)F)cc1 (racemic)
Ki ([1]; read-out: Ki): 520 pM | Ratio [2]: 0.79 | IC50 ([3]; read-out: IC50): 7100 pM

Cc1c(C(=O)N[C@H]2CCC[C@H](O)C2)nc(-c2ccc(Cl)cc2Cl)n1-c1ccc(OS(=O)(=O)CCC(F)(F)F)cc1 (racemic)
Ki ([1]; read-out: Ki): 100 pM | Ratio [2]: 0.89 | IC50 ([3]; read-out: IC50): 1100 pM

Cc1c(C(=O)Nc2ccc(C(F)(F)F)nc2)nc(-c2ccc(Cl)cc2Cl)n1-c1ccc(OS(=O)(=O)CCC(F)(F)F)cc1
Ki ([1]; read-out: Ki): 310 pM | Ratio [2]: 1.12 | IC50 ([3]; read-out: IC50): 2200 pM

CCCS(=O)(=O)Oc1ccc(-n2c(-c3ccc(Cl)cc3Cl)nc(C(=O)NN3CCCCC3)c2C)cc1
Ki ([1]; read-out: Ki): 280 pM | Ratio [2]: 0.59 | IC50 ([3]; read-out: IC50): 1800 pM

Cc1c(C(=O)NN2CCCCC2)nc(-c2ccc(Cl)cc2Cl)n1-c1ccc(OS(=O)(=O)CCC(F)(F)F)cc1
Ki ([1]; read-out: Ki): 110 pM | Ratio [2]: 1.02 | IC50 ([3]; read-out: IC50): 1100 pM

Cc1c(C(=O)Nc2ccc(F)nc2)nc(-c2ccc(Cl)cc2Cl)n1-c1ccc(OS(=O)(=O)CCC(F)(F)F)cc1
Ki ([1]; read-out: Ki): 130 pM | Ratio [2]: 0.7 | IC50 ([3]; read-out: pIC50 (converted)): 1260 pM
